Four molecules from ChEMBL document CHEMBL1773041, “Lehualides E-K, cytotoxic metabolites from the Tongan marine sponge Plakortis sp” (J Nat Prod, 2011) can be followed below.

What is called IC50 is the concentration that gives 50% inhibition.

The subject of assay [1] is Saccharomyces cerevisiae. Kind of assay: Antimicrobial activity against Saccharomyces cerevisiae YCG198 harboring Saccharomyces cerevisiae Y8205 MATalpha PDR1delta::NAT PDR3 delta::URA3 assessed as growth inhibition after 18 hrs. In kind it is functional, organism-based. Conditions: YCG198, 18 h. The essentials:
(§1)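 Stationary-phase yeast grown in synthetic complete medium, diluted to 5 × 10^5 cells/mL, then exposed 18 h at 30 °C to seven-point half-log dilutions from DMSO stocks (final 100 to 0.01 μM; one extended series topped at 300 μM). DMSO (1% or 3%) served as control. Growth was read as OD590, and residual growth = OD/OD_DMSO × 100. Mean ± standard error of two independent experiments in triplicate; IC50 from curve fit.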

The next assay concerns HL-60. Kind of assay: Cytotoxicity against human HL60 cells assessed as growth inhibition after 2 days by MTT assay. To be noted: HL-60, 48 h. The assay is classed as functional, cell-based.
Assay [2] relates to Saccharomyces cerevisiae. Kind of assay: Antimicrobial activity against Saccharomyces cerevisiae YCG198 harboring Saccharomyces cerevisiae Y8205 MATalpha PDR1delta::NAT PDR3 delta::URA3 assessed as growth inhibition at 100 uM after 18 hrs. In kind it is functional. To be noted: YCG198, 18 h, read-out: GI. An outline of the steps:
as §1

Assay [3] concerns Saccharomyces cerevisiae. Kind of assay: Antimicrobial activity against wild type Saccharomyces cerevisiae YCG117 harboring Saccharomyces cerevisiae Y8205 MATalpha ura3delta0::NAT assessed as growth inhibition at 0.01 to 100 uM after 18 hrs. The assay is classed as functional, organism-based. The essentials: as §1
Assay [4] deals with Saccharomyces cerevisiae. Nature of the assay: Antimicrobial activity against Saccharomyces cerevisiae YCG198 harboring Saccharomyces cerevisiae Y8205 MATalpha PDR1delta::NAT PDR3 delta::URA3 assessed as growth inhibition at 0.01 to 100 uM after 18 hrs. The assay is classed as functional, organism-based. An outline of the steps: as §1

The source made the active and inactive calls. No cut-off for these calls is given here.

`COc1c(O)c(C)c(C/C=C(\C)CCCCCCc2ccccc2)oc1=O` [LEHUALIDE F]: the values for the IC50 with Saccharomyces cerevisiae [1] and in the assay with HL-60 were 44 µM and 6.2 µM, respectively. Besides, the inhibition of growth at 100 µM in the assay with Saccharomyces cerevisiae [2] turned out to be 60%.
Consider `COc1c(C)c(CCCCCCCCCCSC(C)=O)oc(=O)c1OC` [LEHUALIDE H], for which the “growth inhibition (GI)” value in the assay with Saccharomyces cerevisiae [3] and with Saccharomyces cerevisiae [4] was “inactive” each time. Moreover, the IC50 with HL-60 turned out to be 14.6 µM.
With `COc1c(C)c(CCCCCCCCCCSC)oc(=O)c1OC` [LEHUALIDE I], in the assay on Saccharomyces cerevisiae [3], the “growth inhibition (GI)” value is “inactive”. Besides, the IC50 in the assay on HL-60 stood at 10.8 µM. Moreover, the inhibition of growth at 100 µM in the assay with Saccharomyces cerevisiae [2] was 67%.
The corresponding values for `COc1c(O)c(C)c(C/C=C(\C)CCCCCCCCc2ccccc2)oc1=O` [LEHUALIDE G] are “inactive”, 5.4 µM and 68%.
